“And” between values parts separate entries of the source, which are not always exact repeats. Equal values may be shown once.
Tested on: Fibroblast
Experiment: Multiplex assay against human fibroblast
Assay type: toxicity, cell-based
In short: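 Imaging took place on a CQ1 microscope at 37°C and 5% CO2 once compound had been added to live cells stained at seeding with Hoechst33342, BioTracker Green Microtubule Cytoskeleton Dye, MitoTracker Red and Annexin V Alexa Fluor 680. CellPathfinder machine-learning gating classed cells as Hoechst high-intensity objects or normal cells, classed normal cells as having healthy, pyknosed or fragmented nuclei, and classed pyknosed cells as mitotic or apoptotic. Tubulin, mitochondrial-mass and membrane-permeability phenotypes are per cents of the healthy-nucleus cells.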

[1] = 12 h, 1 µM, compound concentration 1 uM
[2] = 12 h, 10 µM, compound concentration 10 uM
[3] = 24 h, 1 µM, compound concentration 1 uM
[4] = 24 h, 10 µM, compound concentration 10 uM
[5] = 48 h, 1 µM, compound concentration 1 uM
[6] = 48 h, 10 µM, compound concentration 10 uM

Cc1cnc(-c2cc(N3CCN(C(=O)CCS(C)(=O)=O)CC3)ncc2Cl)c(C)c1
Population Apoptotic (%) [1]: 36% and 31%
Population Fragmented Nuclei (%) [1]: 9% and 22%
Population Healthy Nuclei (%) [1]: 71% and 36%
Population Hoechst High Intensity Objects (%) [1]: 1% and 9%
Population Membrane Permeable-Phenotype (%) [1]: 0% and 7%
Population Mitochondria Different-Phenotype (%) [1]: 7% and 10%
Population Mitotic Cells (%) [1]: 63% and 68%
Population Normal (%) [1]: 98% and 90%
Population Pyknosed Nuclei (%) [1]: 19% and 41%
Population Tubulin-Different-Phenotype (%) [1]: 20% and 50%
Total Cell Count [1]: 99 and 85
Population Apoptotic (%) [2]: 40% and 26%
Population Fragmented Nuclei (%) [2]: 13% and 21%
Population Healthy Nuclei (%) [2]: 71% and 63%
Population Hoechst High Intensity Objects (%) [2]: 4% and 1%
Population Membrane Permeable-Phenotype (%) [2]: 1%
Population Mitochondria Different-Phenotype (%) [2]: 2%
Population Mitotic Cells (%) [2]: 60% and 73%
Population Normal (%) [2]: 95% and 98%
Population Pyknosed Nuclei (%) [2]: 14% and 15%
Population Tubulin-Different-Phenotype (%) [2]: 24% and 37%
Total Cell Count [2]: 142 and 121
Population Apoptotic (%) [3]: 54% and 47%
Population Healthy Nuclei (%) [3]: 76% and 38%
Population Hoechst High Intensity Objects (%) [3]: 6% and 10%
Population Membrane Permeable-Phenotype (%) [3]: 2% and 3%
Population Mitochondria Different-Phenotype (%) [3]: 4% and 0%
Population Mitotic Cells (%) [3]: 45% and 52%
Population Normal (%) [3]: 93% and 89%
Population Pyknosed Nuclei (%) [3]: 12% and 25%
Population Tubulin-Different-Phenotype (%) [3]: 30% and 61%
Total Cell Count [3]: 97 and 91
Population Apoptotic (%) [4]: 46% and 42%
Population Fragmented Nuclei (%) [4]: 10% and 19%
Population Healthy Nuclei (%) [4]: 79% and 67%
Population Hoechst High Intensity Objects (%) [4]: 0% and 4%
Population Membrane Permeable-Phenotype (%) [4]: 2%
Population Mitochondria Different-Phenotype (%) [4]: 6% and 9%
Population Mitotic Cells (%) [4]: 53% and 57%
Population Normal (%) [4]: 99% and 95%
Population Pyknosed Nuclei (%) [4]: 9% and 12%
Population Tubulin-Different-Phenotype (%) [4]: 28% and 38%
Total Cell Count [4]: 135 and 116
Population Apoptotic (%) [5]: 69% and 36%
Population Fragmented Nuclei (%) [5]: 19% and 40%
Population Healthy Nuclei (%) [5]: 58% and 47%
Population Hoechst High Intensity Objects (%) [5]: 2% and 5%
Population Membrane Permeable-Phenotype (%) [5]: 0% and 12%
Population Mitochondria Different-Phenotype (%) [5]: 1% and 9%
Population Mitotic Cells (%) [5]: 30% and 63%
Population Normal (%) [5]: 97% and 94%
Population Pyknosed Nuclei (%) [5]: 21% and 12%
Population Tubulin-Different-Phenotype (%) [5]: 33% and 70%
Total Cell Count [5]: 109 and 92
Population Apoptotic (%) [6]: 50% and 75%
Population Fragmented Nuclei (%) [6]: 21% and 29%
Population Healthy Nuclei (%) [6]: 69% and 61%
Population Hoechst High Intensity Objects (%) [6]: 2% and 3%
Population Membrane Permeable-Phenotype (%) [6]: 0% and 2%
Population Mitochondria Different-Phenotype (%) [6]: 7% and 5%
Population Mitotic Cells (%) [6]: 50% and 25%
Population Normal (%) [6]: 97% and 96%
Population Pyknosed Nuclei (%) [6]: 8% and 9%
Population Tubulin-Different-Phenotype (%) [6]: 33%
Total Cell Count [6]: 141 and 131

COC(=O)C1=C(C)NC(C)=C(C(=O)OC(C)C)C1c1cccc2nonc12 (stereo not drawn) [ISRADIPINE]
Population Apoptotic (%) [1]: 16.67% and 18.92%
Population Fragmented Nuclei (%) [1]: 8.07% and 3.38%
Population Healthy Nuclei (%) [1]: 65.84% and 81.01%
Population Hoechst High Intensity Objects (%) [1]: 0%
Population Membrane Permeable-Phenotype (%) [1]: 3.77% and 3.12%
Population Mitochondria Different-Phenotype (%) [1]: 7.55% and 11.98%
Population Mitotic Cells (%) [1]: 83.33% and 81.08%
Population Normal (%) [1]: 100%
Population Pyknosed Nuclei (%) [1]: 26.09% and 15.61%
Population Tubulin-Different-Phenotype (%) [1]: 15.09% and 16.15%
Total Cell Count [1]: 161 and 237
Population Fragmented Nuclei (%) [2]: 12.61% and 3.08%
Population Healthy Nuclei (%) [2]: 63.04% and 75.33%
Population Hoechst High Intensity Objects (%) [2]: 0%
Population Membrane Permeable-Phenotype (%) [2]: 5.52% and 7.02%
Population Mitochondria Different-Phenotype (%) [2]: 17.24% and 19.3%
Population Mitotic Cells (%) [2]: 94.64% and 77.55%
Population Normal (%) [2]: 100%
Population Pyknosed Nuclei (%) [2]: 24.35% and 21.59%
Population Tubulin-Different-Phenotype (%) [2]: 40% and 48.54%
Total Cell Count [2]: 230 and 227
Population Apoptotic (%) [3]: 18.52% and 21.74%
Population Fragmented Nuclei (%) [3]: 12.43% and 8.5%
Population Healthy Nuclei (%) [3]: 72.97% and 82.19%
Population Hoechst High Intensity Objects (%) [3]: 0%
Population Membrane Permeable-Phenotype (%) [3]: 5.93% and 2.46%
Population Mitochondria Different-Phenotype (%) [3]: 1.48% and 4.93%
Population Mitotic Cells (%) [3]: 81.48% and 78.26%
Population Normal (%) [3]: 100%
Population Pyknosed Nuclei (%) [3]: 14.59% and 9.31%
Population Tubulin-Different-Phenotype (%) [3]: 12.59% and 16.26%
Total Cell Count [3]: 185 and 247
Population Fragmented Nuclei (%) [4]: 9.72% and 2.69%
Population Healthy Nuclei (%) [4]: 68.83% and 76.23%
Population Hoechst High Intensity Objects (%) [4]: 0%
Population Membrane Permeable-Phenotype (%) [4]: 4.12%
Population Mitochondria Different-Phenotype (%) [4]: 8.82% and 15.88%
Population Mitotic Cells (%) [4]: 98.11% and 80.85%
Population Normal (%) [4]: 100%
Population Pyknosed Nuclei (%) [4]: 21.46% and 21.08%
Population Tubulin-Different-Phenotype (%) [4]: 39.41% and 47.06%
Total Cell Count [4]: 247 and 223
Population Apoptotic (%) [5]: 30% and 23.53%
Population Fragmented Nuclei (%) [5]: 7.14% and 6.07%
Population Healthy Nuclei (%) [5]: 81.87% and 87.04%
Population Hoechst High Intensity Objects (%) [5]: 0%
Population Membrane Permeable-Phenotype (%) [5]: 2.01% and 1.4%
Population Mitotic Cells (%) [5]: 70% and 76.47%
Population Normal (%) [5]: 100%
Population Pyknosed Nuclei (%) [5]: 10.99% and 6.88%
Population Tubulin-Different-Phenotype (%) [5]: 10.07% and 17.21%
Total Cell Count [5]: 182 and 247
Population Apoptotic (%) [6]: 33.33% and 50%
Population Fragmented Nuclei (%) [6]: 9.58% and 5.05%
Population Healthy Nuclei (%) [6]: 85.42% and 89.45%
Population Hoechst High Intensity Objects (%) [6]: 0%
Population Membrane Permeable-Phenotype (%) [6]: 1.46% and 8.72%
Population Mitochondria Different-Phenotype (%) [6]: 14.63% and 8.72%
Population Mitotic Cells (%) [6]: 66.67% and 50%
Population Normal (%) [6]: 100%
Population Pyknosed Nuclei (%) [6]: 5% and 5.5%
Population Tubulin-Different-Phenotype (%) [6]: 24.39% and 55.38%
Total Cell Count [6]: 240 and 218

Oc1c(CN2CCN(c3ccccn3)CC2)cc(Cl)c2cccnc12
Population Apoptotic (%) [1]: 73% and 57%
Population Fragmented Nuclei (%) [1]: 17% and 27%
Population Healthy Nuclei (%) [1]: 68% and 54%
Population Hoechst High Intensity Objects (%) [1]: 4% and 5%
Population Membrane Permeable-Phenotype (%) [1]: 1% and 8%
Population Mitochondria Different-Phenotype (%) [1]: 0% and 6%
Population Mitotic Cells (%) [1]: 26% and 42%
Population Normal (%) [1]: 95% and 94%
Population Pyknosed Nuclei (%) [1]: 14% and 18%
Population Tubulin-Different-Phenotype (%) [1]: 27% and 43%
Total Cell Count [1]: 168 and 152
Population Apoptotic (%) [2]: 41% and 33%
Population Fragmented Nuclei (%) [2]: 17% and 25%
Population Healthy Nuclei (%) [2]: 54% and 58%
Population Hoechst High Intensity Objects (%) [2]: 5% and 2%
Population Membrane Permeable-Phenotype (%) [2]: 0% and 2%
Population Mitochondria Different-Phenotype (%) [2]: 25% and 9%
Population Mitotic Cells (%) [2]: 58% and 66%
Population Normal (%) [2]: 94% and 97%
Population Pyknosed Nuclei (%) [2]: 27% and 16%
Population Tubulin-Different-Phenotype (%) [2]: 67% and 62%
Total Cell Count [2]: 130 and 131
Population Apoptotic (%) [3]: 50% and 45%
Population Fragmented Nuclei (%) [3]: 19% and 29%
Population Healthy Nuclei (%) [3]: 67% and 56%
Population Hoechst High Intensity Objects (%) [3]: 3% and 5%
Population Membrane Permeable-Phenotype (%) [3]: 0% and 8%
Population Mitochondria Different-Phenotype (%) [3]: 3% and 7%
Population Mitotic Cells (%) [3]: 50% and 55%
Population Normal (%) [3]: 96% and 94%
Population Pyknosed Nuclei (%) [3]: 13%
Population Tubulin-Different-Phenotype (%) [3]: 30% and 47%
Total Cell Count [3]: 174 and 153
Population Apoptotic (%) [4]: 89% and 56%
Population Fragmented Nuclei (%) [4]: 26% and 35%
Population Healthy Nuclei (%) [4]: 46% and 41%
Population Hoechst High Intensity Objects (%) [4]: 0% and 2%
Population Membrane Permeable-Phenotype (%) [4]: 1%
Population Mitochondria Different-Phenotype (%) [4]: 15% and 11%
Population Normal (%) [4]: 100% and 97%
Population Pyknosed Nuclei (%) [4]: 27% and 22%
Population Tubulin-Different-Phenotype (%) [4]: 57% and 68%
Total Cell Count [4]: 139 and 134
Population Apoptotic (%) [5]: 54% and 70%
Population Fragmented Nuclei (%) [5]: 17% and 25%
Population Healthy Nuclei (%) [5]: 67% and 66%
Population Hoechst High Intensity Objects (%) [5]: 5% and 0%
Population Membrane Permeable-Phenotype (%) [5]: 1% and 4%
Population Mitochondria Different-Phenotype (%) [5]: 1% and 4%
Population Mitotic Cells (%) [5]: 45% and 30%
Population Normal (%) [5]: 94% and 99%
Population Pyknosed Nuclei (%) [5]: 14% and 7%
Population Tubulin-Different-Phenotype (%) [5]: 35% and 37%
Total Cell Count [5]: 158 and 137
Population Apoptotic (%) [6]: 85% and 78%
Population Fragmented Nuclei (%) [6]: 31% and 34%
Population Healthy Nuclei (%) [6]: 32% and 41%
Population Hoechst High Intensity Objects (%) [6]: 2%
Population Membrane Permeable-Phenotype (%) [6]: 0% and 1%
Population Mitochondria Different-Phenotype (%) [6]: 9% and 7%
Population Mitotic Cells (%) [6]: 14% and 21%
Population Normal (%) [6]: 97%
Population Pyknosed Nuclei (%) [6]: 35% and 24%
Population Tubulin-Different-Phenotype (%) [6]: 38% and 65%
Total Cell Count [6]: 137

From ChEMBL document CHEMBL5724801, “EUbOPEN Chemogenomics Library - Multiplex” (2024)
